Data published in PubChem BioAssay AID504654 (Molecular Libraries Program, Specialized Chemistry Center, …, 2011).
The source made the active and inactive calls.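 How the source made its calls: active means IC50 of at least 20 µM; inactive means IC50 below 20 µM.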

target: HeLa ODD-luciferase turnover, degradation rate luminescence; test: p97-independent proteasomal reporter degradation blockers – cell-based, HeLa, luminescence, counter-screen for p97 inhibitor project, SAR follow-up (AID 504654)
In short: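 Assay system: human HeLa line with stable ODD-luciferase reporter. Timing: 1 h MG132 block, 70/90/120/150 min chase. Signal: luminescence after luciferin substrate addition.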

SMILES | IC50
Fc1cccc(CNc2nc(NCc3ccccc3)c3ccccc3n2)c1 | inactive
COc1cccc2c(NCc3ccccc3)nc(-n3c(=O)oc4ccccc43)nc12 | > 20 µM
COc1cccc2c(NCc3ccccc3)nc(Nc3nc4ccccc4n3C)nc12 | inactive
Cc1ccc(CNc2nc(NCc3ccccc3)c3ccccc3n2)cc1 | inactive
Brc1cccc(CNc2nc(NCc3ccccc3)c3ccccc3n2)c1 | inactive
FC(F)(F)c1ccc(CNc2nc(NCc3ccccc3)c3ccccc3n2)cc1 | inactive
COc1cccc2c(NCc3ccccc3)nc(Nc3cccc(Cl)c3)nc12 | inactive
COc1cccc2c(NCc3ccccc3)nc(NCc3cccs3)nc12 | inactive
c1ccc(CNc2nc(N3CCOc4ccccc43)nc3ccsc23)cc1 | inactive
COc1cccc2c(NCc3ccccc3)nc(NCc3ccccc3)nc12 | inactive
